The values that follow come from ChEMBL document CHEMBL4385654, “Inhibitory effects of N-(acryloyl)benzamide derivatives on tyrosinase and melanogenesis” (Bioorg Med Chem, 2019).

Series [1] in a line: Antioxidant activity assessed as DPPH-radical scavenging activity at 1 mM incubated for 30 mins under dark condition by microplate reader based assay relative to control. In kind it is functional. The method, boiled down: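 20 µL of 10 mM DMSO stock mixed with 180 µL of 0.2 mM DPPH in methanol (stated test level 1 mM). L-ascorbic acid served as the positive control. Kept 30 min in the dark, then absorbance read at 517 nm. Scavenging % = 100×(Ac−As)/Ac against the untreated control. Three independent experiments, mean ± SD.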

The species named for series [2] is Mus musculus. The experiment in a line: Inhibition of tyrosinase in alpha-MSH-stimulated mouse B16F10 cells at 400 uM incubated for 24 hrs by microplate reader based assay. The method, boiled down: (§1)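 B16F10 cells were seeded at 5x10^4 per well and cultured 24 h, then given 1 µM α-MSH plus agent (0–25 µM; kojic acid 25 µM; arbutin 400 µM) for 24 h. Cells were PBS-washed and lysed in 1% Triton X-100, 0.1 mM PMSF, 50 mM phosphate pH 6.8. Lysate was frozen at −80 °C, then centrifuged. 80 µL supernatant was mixed with 20 µL 10 mM L-DOPA, held 30 min at 37 °C, and OD500 read. Triplicate runs.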

A further series deals with B16-F10. Nature of the series: Cytotoxicity in mouse B16F10 cells assessed as reduction in cell viability up to 25 uM incubated for 24 hrs by WST-8 assay. In kind it is cell-based. The following applies: b16-f10, 24 h. Put shortly: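 B16F10 murine melanoma cells were grown in DMEM with 10% FBS, penicillin and streptomycin at 37 °C and 5% CO2, seeded at 5x10^4 per well and cultured 24 h. They were then dosed at 0, 5, 10 or 25 for 24 h. WST-8 reagent was added, and OD450 was read. Viability is given as % of untreated cells; triplicate runs.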

The species named for series [3] is Mus musculus. Nature of the series: Inhibition of tyrosinase in alpha-MSH-stimulated mouse B16F10 cells at 25 uM incubated for 24 hrs by microplate reader based assay. The method, boiled down:
as §1

For series [4], the species on record is Mus musculus. Nature of the series: Inhibition of tyrosinase in alpha-MSH-stimulated mouse B16F10 cells assessed as reduction in melanin levels at 5 uM incubated for 24 hrs by microplate reader based assay relative to control. The method, boiled down:
(§2)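 B16F10 cells were seeded at 5x10^4 per well and cultured 24 h at 37 °C, 5% CO2. They were then co-treated with 1 µM α-MSH and test agent (0, 5, 10 or 25 µM) for 24 h, with kojic acid at 25 µM alongside. After two PBS washes, melanin was dissolved in 200 µL 1 M NaOH for 1 h and OD405 read. Triplicate runs.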

The species named for series [5] is Mus musculus. The experiment in a line: Inhibition of tyrosinase in alpha-MSH-stimulated mouse B16F10 cells assessed as reduction in melanin levels at 10 uM incubated for 24 hrs by microplate reader based assay relative to control. The method, boiled down:
as §2

The species named for series [6] is Mus musculus. The experiment in a line: Inhibition of tyrosinase in alpha-MSH-stimulated mouse B16F10 cells assessed as reduction in melanin levels at 25 uM incubated for 24 hrs by microplate reader based assay relative to control. The method, boiled down:
as §2

Calls of active or inactive are those of the source. The rule behind the calls is not given here.

Turning to `O=C(/C=C/c1ccc(O)cc1)NC(=O)c1ccccc1`, the inhibition in series [1] came out at 4.89%.

Turning to `O=C1O[C@H]([C@@H](O)CO)C(O)=C1O`, the inhibition in series [1] stood at 84.6%.

Regarding `COc1cc(/C=C/C(=O)NC(=O)c2ccccc2)cc(OC)c1OC`, the inhibition in series [1] was 6.9%.

Take `OC[C@H]1O[C@@H](Oc2ccc(O)cc2)[C@H](O)[C@@H](O)[C@@H]1O`: the inhibition in the series filed under Mus musculus [2] turned out to be 41.8%.

As for `COc1ccc(/C=C/C(=O)NC(=O)c2ccccc2)cc1O`, the Activity entry in the series with B16-F10 is listed as “Non-Toxic”. In addition, the inhibition turned out to be 59.7% in the series listed under Mus musculus [3]; 9.06% in the series listed under Mus musculus [4]; 31.2% in the series filed under Mus musculus [5]; 48% in the series filed under Mus musculus [6]; 7.02% in series [1].

Take `COc1ccc(/C=C/C(=O)NC(=O)c2ccccc2)c(OC)c1`: the inhibition in series [1] stood at 5.76%.

Regarding `O=C(/C=C/c1ccc(O)c(O)c1)NC(=O)c1ccccc1`, in the series with B16-F10, the Activity result is recorded as “Non-Toxic”. In addition, the inhibition came out at 76.8% in the series filed under Mus musculus [3]; 21.6% in the series listed under Mus musculus [4]; 37.6% in the series listed under Mus musculus [5]; 61.8% in the series filed under Mus musculus [6]; 82.9% in series [1].

Consider `O=C(/C=C/c1ccc(O)c(Br)c1)NC(=O)c1ccccc1`, for which the inhibition in series [1] was 17.3%.

For `COc1ccc(/C=C/C(=O)NC(=O)c2ccccc2)cc1OC`, the inhibition in series [1] came out at 4.82%.

For `O=C(/C=C/c1cc(Br)c(O)c(Br)c1)NC(=O)c1ccccc1`, in series [1], the inhibition entry was “inactive”.

Consider `O=c1cc(CO)occ1O`, for which the inhibition in the series filed under Mus musculus [3] was 50.3%; in the series filed under Mus musculus [6], 39%.

With `COc1cc(/C=C/C(=O)NC(=O)c2ccccc2)cc(OC)c1O`, the inhibition in series [1] stood at 3.76%.

For the compound `COc1ccc(/C=C/C(=O)NC(=O)c2ccccc2)cc1`, in series [1], the inhibition was determined as 5.61%.
